# Shown are actives, neighbours in structure and some others; about 1.6% of the full set was active somewhere.
# sEH act – soluble epoxide hydrolase (human) activation; P34913; purified human sEH enzymatic activity, activator screen; activation, % at 2 µM; hit rate 0.04% among 91,000; AID 717; in the data active means activation above about 37%
# sEH inh – inhibitors of human soluble epoxide hydrolase; recombinant human sEH enzymatic activity assay; AID 707; hit rate 0.34% among 91,000; inhibition, % at 2 µM; in the data active means inhibition above about 80%
# Rev-RRE block – HIV Rev-RRE protein-RNA interaction inhibition; AID 704; inhibition, % at 8 µM; P05866; Rev peptide-RRE RNA binding, FRET; hit rate 0.79% among 97,000;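 active means inhibition above the screen-wide mean plus 3 SD, cut at about 35% in these data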
#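 assay system = Cy5-tagged RRE RNA duplex with fluorescein-tagged Rev peptide | incubation = 5 + 15 min at 25 °C | also added = labelled Rev peptide | measure = % inhibition of FRET ratio versus controls | benchmarks = DMSO wells as 0% and neomycin B wells as 100% inhibition | measured by = FRET fluorescence readout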
# CD11b adhes enh – increases human CD11b/CD18 adhesion to fibrinogen; hit rate 0.07% among 93,000; activation, % at 10 µM; K562 CD11b/CD18 adhesion to fibrinogen, ATPlite luminescence;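 active means 10 µM primary screen giving 50% or more activity, confirmed by 40% or more on retest at that dose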
# Target sequence (P05107 whole entry, looked up, other chains not shown): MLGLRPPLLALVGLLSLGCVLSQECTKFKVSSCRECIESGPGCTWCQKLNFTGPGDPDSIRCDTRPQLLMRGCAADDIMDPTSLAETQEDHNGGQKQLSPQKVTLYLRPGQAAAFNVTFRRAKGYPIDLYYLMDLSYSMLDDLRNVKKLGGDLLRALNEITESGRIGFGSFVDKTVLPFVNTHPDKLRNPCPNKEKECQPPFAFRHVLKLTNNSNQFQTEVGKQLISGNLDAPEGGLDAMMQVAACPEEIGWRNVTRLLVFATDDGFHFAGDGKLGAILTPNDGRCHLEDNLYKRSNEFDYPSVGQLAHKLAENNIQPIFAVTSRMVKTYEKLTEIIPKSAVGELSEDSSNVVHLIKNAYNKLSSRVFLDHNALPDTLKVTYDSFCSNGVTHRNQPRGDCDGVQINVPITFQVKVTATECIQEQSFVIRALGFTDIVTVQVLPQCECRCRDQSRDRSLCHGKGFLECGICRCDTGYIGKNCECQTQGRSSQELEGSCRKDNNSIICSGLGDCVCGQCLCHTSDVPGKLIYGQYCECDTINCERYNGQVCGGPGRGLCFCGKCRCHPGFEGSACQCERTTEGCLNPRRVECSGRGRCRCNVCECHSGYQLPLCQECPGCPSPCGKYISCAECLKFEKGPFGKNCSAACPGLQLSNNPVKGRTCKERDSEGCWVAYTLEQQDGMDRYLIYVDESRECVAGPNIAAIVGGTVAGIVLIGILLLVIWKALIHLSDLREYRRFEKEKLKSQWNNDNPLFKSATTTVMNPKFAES
# Smad3 inh – blocks human Smad3 binding to FoxH1 peptide; P84022; TR-FRET Smad3/Dy647-FoxH1 peptide binding, europium anti-His; inhibition, % at 25 µM; hit rate 0.29% among 88,000; AID 630;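 active means compounds that reduce the energy-transfer binding signal between the protein and its labelled peptide by more than half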
# CD11b adhes inh – blocks human CD11b/CD18 adhesion to fibrinogen. P05107+P11215. K562 CD11b/CD18 adhesion to fibrinogen, ATPlite luminescence; Mn2+ added to activate the integrin. inhibition, % at 10 µM. hit rate 0.54% among 93,000. AID 1497;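 active means primary inhibition of 50% or more at 10 µM, then 40% or more on retest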
# Numbers stand for hits; i = inactive; nt = no result given; [ ] = remark or other dose.
SMILES,sEH act,sEH inh,Rev-RRE block,CD11b adhes enh,Smad3 inh,CD11b adhes inh
O=C1c2cccc3c([N+](=O)[O-])ccc(c23)C(=O)N1c1ccccn1,i,i,i,i,nt,i
Cc1ccc(S(=O)(=O)c2c(COC(=O)c3ccc(Cl)cc3)c(-c3ccccc3)nn2C)cc1,i,i,72.6,i,i,i
C[C@@]12CC[C@@H]3[C@H](CC=C4C[C@@H](O)CC[C@@]43C)[C@H]1CC[C@H]2N(CCO)CCO,nt,nt,nt,nt,i,nt
CC(=O)c1cccc(NC(=O)NC(C)C2CCCO2)c1 (configuration not stated),i,i,i,i,i,i
COCc1cc(C)nc(N2CCN(c3ccccc3)CC2)c1C#N,nt,nt,nt,i,i,i
Cc1ncc(CSc2ccccc2N)c(CO)c1O,nt,nt,nt,nt,i,nt
Cc1ccccc1C1C(C#N)=C2N=C(N)c3c(sc4c3CCCCC4)N2C2=C1C(=O)CCC2 (configuration not stated),i,i,66,i,nt,i
Cn1c(=O)c2c(ncn2CCSS(=O)(=O)O)n(C)c1=O,nt,nt,nt,nt,i,nt
O=C(O)[C@@H]1CCN(Cc2oc(CO)cc(=O)c2O)C1,nt,nt,nt,nt,i,nt
Cc1ccc(SCCC(=O)NCCSCc2ccccc2C)cc1,i,83.1,i,i,nt,i
CCCn1c(CNc2ccc(Br)cc2)nc2ccccc21,i,i,i,i,i,62
CCCCCCCCNc1ncnc2ccccc12,i,i,i,i,i,101
O=C(Nc1ccccc1Cl)C1CCN(Cc2cnn(-c3ccccc3)c2-n2cccc2)CC1,i,i,i,i,i,i
CC(C)CCC[C@@H](C)[C@@H]1CC[C@@H]2[C@H]3CC[C@H]4C[C@@H](N)CC[C@]4(C)[C@@H]3CC[C@]21C,nt,nt,nt,nt,i,nt
Cc1ccc(SC/C(O)=C(\C#N)c2nc3ccccc3s2)cc1,i,i,i,i,i,101
O=C(CCCN1C(=O)c2ccccc2C1=O)Nc1ccc(S(=O)(=O)N2CCCCC2)cc1,i,89.0,i,i,i,i
CC1(C)[C@@H](CC(=O)O)CCC[C@H]1CC(=O)O,nt,nt,nt,nt,i,nt
O=C(CCSc1ccccc1)NCCSCc1ccco1,nt,nt,nt,i,nt,i
CCC(=O)Nc1nc(C)c(-c2csc(Nc3ccc(S(=O)(=O)Nc4cc(C)on4)cc3)n2)s1,i,i,i,i,nt,i
Cc1cccc(N2CCN(C(=O)c3cccc(N4C(=O)C5CC=CC(C)C5C4=O)c3)CC2)c1C (configuration not stated),i,i,i,i,i,i
Nc1c(N2CCCC2)cc(Cl)c2nonc12,i,i,41,i,58,i
c1ccc(N2CCN(Cc3ccnc4ccccc34)CC2)cc1,i,i,i,i,i,76
Cn1nc(C(C)(C)C)cc1C(=O)NCc1ccc(N2CCCC2=O)cc1,nt,nt,nt,i,i,84
CC(C)N1CC=C2C(C#N)=C(N)C(C#N)(C#N)C(c3ccccc3)C2C1 (configuration not stated),i,i,91.2[fluorescence artefact?],i,nt,i
CCCCCCc1cc2cc(S(=O)(=O)c3ccc(F)cc3)c(=O)oc2cc1O,nt,nt,nt,i,nt,i
SMILES,sEH act,sEH inh,Rev-RRE block,CD11b adhes enh,Smad3 inh,CD11b adhes inh
Cc1cccc(N2CCN(C(=O)c3cc4c(=O)n(C)c5ccccc5c4n3C)CC2)c1C,nt,nt,i,i,i,i
O=C(NCc1ccc2c(c1)OCO2)C1CCN(c2ccc(S(=O)(=O)N3CCCC3)cc2)CC1,i,86,i,i,nt,i
CCOc1cc(C2C(C#N)=C(N)OC(C)=C2C(C)=O)cc(Br)c1O (configuration not stated),i,i,50,i,i,i
CCCC1c2c(ccc3ccccc23)Oc2ccc3ccccc3c21,nt,nt,nt,nt,i,nt
N#Cc1cccc(NC(=O)CSc2ccc3c4c(cccc24)C(=O)c2ccccc2-3)c1,i,i,115[fluorescence artefact?],i,nt,i
NC(=O)NC(=O)[C@H]1CCCC[C@@H]1C(=O)O,nt,nt,nt,nt,i,nt
Cc1ccc([C@@H]2C3COCC=C3C(C#N)=C(N)C2(C#N)C#N)o1 (some centres not stated),nt,nt,41.6,i,i,i
CC(C)NC(=O)CCNC(=O)c1ccc(F)cc1,nt,nt,i,nt,i,nt
COc1ccc(NC(=O)CSc2ccc3c4c(cccc24)C(=O)c2ccccc2-3)cc1,i,i,125[fluorescence artefact?],nt,nt,nt
Cc1cc(NS(=O)(=O)c2ccc(Nc3nc(-c4sc(NC(=O)c5ccccc5)nc4C)cs3)cc2)no1,i,94,i,i,i,79
CCN1CC=C2C(C#N)=C(N)C(C#N)(C#N)C(c3cc(Cl)ccc3Cl)C2C1 (configuration not stated),i,i,65.7,i,i,i
Cc1ccc(Sc2ccc(N)cc2C#N)cc1,nt,nt,i,nt,nt,nt
CC1=C/C(=N\OS(=O)(=O)c2ccccc2)C(C)=CC1=O,i,i,i,i,nt,96.8
O=C(COc1ccccc1)Nc1ccc(S(=O)(=O)N2CCCCCC2)cc1,i,i,i,i,i,i
CCCCc1ccc(C2C(C#N)=C(N)SC(N)=C2C#N)s1,i,i,66.0,i,i,100.2
CC(=O)O[C@@H]1CC[C@]2(C)C(=C[C@H]([C@@H]3C=C4C[C@@H](OC(C)=O)CC[C@]4(C)C4=C3[C@@H]3C[C@@H]5O[C@@]6(CC[C@H](C)CO6)[C@@H](C)[C@@H]5[C@@]3(C)CC4)C3=C2CC[C@@]2(C)[C@@H]4[C@@H](C)[C@]5(CC[C@H](C)CO5)O[C@@H]4C[C@H]32)C1,nt,nt,nt,nt,i,nt
CCCCOC(=O)CSc1nc(N)c(C#N)c(-c2ccc(OC)cc2)c1C#N,nt,nt,i,i,i,i
O=C(NCC1CCCO1)c1ccc(COCC(F)(F)C(F)F)cc1 (configuration not stated),i,i,i,i,i,i
O=C(c1cccc(F)c1)N1CCN(c2cccc(Cl)c2)CC1,nt,nt,141[fluorescence artefact?],i,i,i
N#CC1=C(N)SC(N)=C(C#N)C1c1cccc(O)c1,i,i,74,nt,i,nt
O=C(c1ccc(Cn2cc(Br)cn2)o1)N1N=C(C(F)F)CC1(O)C(F)F (configuration not stated),i,i,i,i,nt,i
O=C(COc1ccccc1)N1CCN(C(=O)c2ccco2)CC1,i,i,i,i,i,i
CCOC(=O)c1cn(-c2nc(-c3ccc(Cl)c(Cl)c3)cs2)c2c(F)c(N3CCOCC3)c(F)cc2c1=O,i,i,i,51.9,nt,i
O=C1c2cccc3c([N+](=O)[O-])ccc(c23)C(=O)N1c1ccc(Cl)cn1,i,i,69,i,nt,i
CCN(CCNC(=O)C1CCN(Cc2nc(-c3cccc(Cl)c3)oc2C)CC1)c1ccccc1,i,89.8,i,i,i,i
SMILES,sEH act,sEH inh,Rev-RRE block,CD11b adhes enh,Smad3 inh,CD11b adhes inh
BrC(c1cccc2ccccc12)c1cccc2ccccc12,nt,nt,nt,nt,i,nt
Clc1ccc(CN2CCCN(Cc3ccc(Cl)cc3)C2c2cc3ccccc3c3ccccc23)cc1,nt,nt,nt,nt,i,nt
CC(C)NC(=O)c1ccc(COCC(F)(F)C(F)F)cc1,i,i,i,i,65,i
CCCCCCc1cc2cc(-c3nnc(-c4ccccc4O)o3)c(=O)oc2cc1O,nt,nt,nt,i,nt,97.5
O=C(NC1CCCCC1)C1CCN(S(=O)(=O)N2CCCCCC2)CC1,i,i,i,i,i,i
S=c1nc[nH]c2c1ncn2Cc1ccco1,nt,nt,nt,nt,65,nt
O=C(NCc1ccc2c(c1)OCO2)C1CCN(Cc2cnn(-c3ccccc3)c2-n2cccc2)CC1,i,84,i,i,i,i
Cc1oc(-c2ccc(Cl)cc2)nc1CN1CCCC(C(=O)N2CCN(C(=O)c3ccco3)CC2)C1 (configuration not stated),nt,nt,i,i,i,64.0
COc1ccc(NC(=O)CSc2nnc(-c3ccccc3C)n2N)cc1,nt,nt,i,i,i,i
CCOc1ccc2[nH]c(=O)c(CN(Cc3ccco3)Cc3nnnn3Cc3ccccc3)cc2c1,nt,nt,i,i,i,i
N#CC1=C(N)N(c2ccccc2)C2=C(C(=O)CCC2)C1c1cccs1 (configuration not stated),i,i,i,nt,i,nt
